The text below walks through data of ChEMBL document CHEMBL3120131, “Lipoxygenase inhibitors derived from marine macroalgae” (Bioorg Med Chem Lett, 2014).

Assay [1] has as its target T1, Seed linoleate 9S-lipoxygenase (Glycine max) (UniProt P24095).
T1 sequence (whole entry): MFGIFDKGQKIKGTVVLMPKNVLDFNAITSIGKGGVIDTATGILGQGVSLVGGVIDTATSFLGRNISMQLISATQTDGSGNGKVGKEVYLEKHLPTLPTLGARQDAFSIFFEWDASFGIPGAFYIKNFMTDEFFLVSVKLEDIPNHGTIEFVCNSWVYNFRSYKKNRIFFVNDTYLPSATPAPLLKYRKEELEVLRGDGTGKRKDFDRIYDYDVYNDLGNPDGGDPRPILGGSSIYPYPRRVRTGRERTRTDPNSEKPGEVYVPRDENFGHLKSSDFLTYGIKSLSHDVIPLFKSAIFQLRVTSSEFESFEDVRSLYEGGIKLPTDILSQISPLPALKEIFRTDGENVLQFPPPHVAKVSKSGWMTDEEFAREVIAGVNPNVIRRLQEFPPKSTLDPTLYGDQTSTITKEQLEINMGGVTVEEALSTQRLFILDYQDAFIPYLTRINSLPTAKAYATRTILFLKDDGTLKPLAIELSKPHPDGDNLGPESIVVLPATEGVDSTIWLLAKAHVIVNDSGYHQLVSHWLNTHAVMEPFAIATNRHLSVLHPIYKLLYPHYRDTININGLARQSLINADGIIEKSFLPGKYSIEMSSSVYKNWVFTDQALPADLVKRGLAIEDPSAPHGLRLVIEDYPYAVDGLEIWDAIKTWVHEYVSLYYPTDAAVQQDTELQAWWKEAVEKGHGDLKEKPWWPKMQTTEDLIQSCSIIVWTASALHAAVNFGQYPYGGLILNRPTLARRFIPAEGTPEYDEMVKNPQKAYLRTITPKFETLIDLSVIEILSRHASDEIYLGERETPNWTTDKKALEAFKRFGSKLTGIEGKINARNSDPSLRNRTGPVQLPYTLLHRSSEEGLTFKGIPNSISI
The experiment in a line: Inhibition of soybean lipoxygenase at 100 uM. The procedure, abridged:
(§1)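 Soybean LOX (0.4 mg/mL stock in 100 mM borate, pH 9.0) and methanol-dissolved sample were pre-incubated 5 min at 27.5°C in 20 mM 3-dimethylaminobenzoic acid/borate pH 9.0. Argon-flushed substrate was added and the mixture held 5 min at 27.5°C. Stopped with MBTH–hemoglobin in phosphate pH 5.0; after 5 min, 1% SDS was added and A598 compared against control.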

Assay [2] addresses T2, Seed linoleate 9S-lipoxygenase (Glycine max, UniProt P24095).
T2 sequence (P24095 whole entry): T1 sequence (whole entry)
The assay is described as follows: (§2) Inhibition of soybean lipoxygenase. The gist of the method: as §1

Assay [3] concerns the target T1, Seed linoleate 9S-lipoxygenase (Glycine max). The description is as §2. The procedure, abridged: as §1

For `C=Cc1c(C)c2cc3nc(c4c5[nH]c(cc6nc(cc1[nH]2)C(C)=C6CC)c(C)c5C(=O)C4)[C@@H](CCC(=O)OC/C=C(\C)CCC[C@H](C)CCC[C@H](C)CCCC(C)C)[C@@H]3C`, the inhibition (commonly the relative decrease from the control value, in per cent) in assay [1] came to 29.4%.
In assay [1], `C=Cc1c(C)c2cc3nc(c4c5[nH]c(cc6nc(cc1[nH]2)C(C)=C6CC)c(C)c5C(=O)[C@@H]4C(=O)OC)[C@@H](CCC(=O)OC/C=C(\C)CCC[C@H](C)CCC[C@H](C)CCCC(C)C)[C@@H]3C` showed an inhibition of 37.6%.
Same read-out and setting: the same measure for `C=Cc1c(C)c2cc3nc(c4c5[nH]c(cc6nc(cc1[nH]2)C(C)=C6CC)c(C)c5C(=O)C4)[C@@H](CCC(=O)O)[C@@H]3C`: 15%.
In the case of `C=CCCC/C=C\C/C=C\C/C=C\C/C=C\CCCCC`, in assay [2], the IC50 (commonly the concentration needed to halve the response being measured) was found to be 40 µM. Besides, the inhibition result in assay [3] was “Dose-dependent effect”.
`CC(Cc1ccc(O)c(O)c1)C(C)Cc1ccc(O)c(O)c1` (stereo not given) [NORDIHYDROGUAIARETIC ACID] yielded an inhibition in assay [1] of 12.7%. The midpoint of inhibition in assay [2], the IC50, lay at 400 µM.
The molecule `C=Cc1c(C)c2cc3nc(c4c5[nH]c(cc6nc(cc1[nH]2)C(C)=C6CC)c(C)c5C(=O)[C@@H]4C(=O)OC)[C@@H](CCC(=O)O)[C@@H]3C` displayed an inhibition in assay [1] of 6.5%.
Consider `C=CCCC/C=C\C/C=C\C/C=C\C/C=C\C/C=C\CC`, for which the IC50 in assay [2] stood at 5 µM. The inhibition result in assay [3] was “Dose-dependent effect”.
